Reference: ChEMBL document CHEMBL1124102, “Synthesis and biodistribution of 99mTc-labeled piperidinyl bis(aminoethanethiol) complexes: potential brain perfusion imaging agents for single photon emission computed tomography” (J Med Chem, 1988)

Legend:
Rattus norvegicus [1] = test: Brain Uptake of compound was measured after 15 min of administration; type: functional, organism-based
How it was run: (§1)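 Tc-99m complex injected into rats, three per time point. At set times, 1 mL blood was drawn by cardiac puncture and the animal was killed by cardiectomy. Organs were excised, weighed and gamma-counted. Percent dose per organ came from comparing tissue counts with dilutions of the injected dose, reported as the mean with the range across the three rats.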

[2] = Ratio of brain dose per gram to the blood dose per gram measured at 2 min; type: functional, tissue-based
How it was run: (§2)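 Rats (three per time point) were given the Tc-99m complex, then sampled by cardiac puncture, killed, and had organs excised and gamma-counted against injected-dose dilutions. Percent dose/organ was converted to percent dose/gram using mean organ weights (brain 1.65 g; blood 18 g). The ratio is (brain dose/gram)/(blood dose/gram).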

Rattus norvegicus [3] = test: Brain Uptake of compound was measured after 2 min of administration; type: functional, organism-based; how it was run: as §1
[4] = Ratio of brain dose per gram to the blood dose per gram measured at 15 min; type: functional, tissue-based; how it was run: as §2

Tc-labeled 3,3,10,10-tetramethyl-6-(2-methylhexahydro-1-pyridinylmethyl)-1-acetone2,11-dithia-5-azonia-8-azatricyclo[6.3.0.01,5]undecane (isomer)
Uptake value (Rattus norvegicus [1]): 0.54
Ratio [2]: 4.96
Uptake value (Rattus norvegicus [3]): 1.8
Ratio [4]: 3.84

Tc-labeled 3,3,10,10-tetramethyl-6-(2,6-dimethylhexahydro-1-pyridinylmethyl)-1-acetone2,11-dithia-5-azonia-8-azatricyclo[6.3.0.01,5]undecane (isomer)
Uptake value (Rattus norvegicus [1]): 0.54
Ratio [2]: 1.98
Uptake value (Rattus norvegicus [3]): 1.19
Ratio [4]: 2.07

Tc-labeled 3,3,10,10-tetramethyl-6-(2-methylhexahydro-1-pyridinylmethyl)-1-acetone2,11-dithia-5-azonia-8-azatricyclo[6.3.0.01,5]undecane
Uptake value (Rattus norvegicus [1]): 0.35
Ratio [2]: 1.06
Uptake value (Rattus norvegicus [3]): 0.61
Ratio [4]: 1.84
